Experiments:
[1] = tested on: macrophages (human monocytes THP-1 differentiated); test: MTT cytotoxicity assay on macrophages; type: cell-based; conditions: SI as a marker of toxicity
Procedure, shortened: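 THP-1 monocytes were differentiated to macrophages and grown at 37 °C, 5% CO2 in RPMI 1640 with 10% FBS. Test compound added in triplicate; untreated wells and medium with 1% DMSO served as controls. After 72 h, MTT was added for 4 h, formazan dissolved in DMSO and absorbance read at 490 nm. CC50 by probit analysis, mean ± SD; SI = CC50/amastigote IC50.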

L. tropica promastigotes = test: MTT assay on promastigotes; type: cell-based, Leishmania tropica; conditions: for Combined effect with meglumine antimonate on promastigotes (in words): combination with MA, compared with MA monotherapy; for Inhibitory activity on promastigotes (in words): compound alone, compared with meglumine antimonate
Procedure, shortened: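 L. tropica promastigotes grown at 24 °C in RPMI 1640 with 10% FBS, seeded at 5 × 10^5 cells/ml and left overnight. Test compound then added in triplicate for 72 h. MTT for 4 h, formazan dissolved in DMSO, absorbance read at 490 nm. IC50 from nonlinear regression against untreated control. Meglumine antimonate combinations scored by combination index and isobologram additivity line.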

| Compound | Safety for mammalian macrophages judged by SI (in words) [1] | Combined effect with meglumine antimonate on promastigotes (in words) (L. tropica promastigotes) | Inhibitory activity on promastigotes (in words) (L. tropica promastigotes) |
| --- | --- | --- | --- |
| COc1ccc(C2Oc3ccccc3C=C2[N+](=O)[O-])cc1 (stereo not drawn) [Compound 4d, 2-(4-methoxyphenyl)-3-nitro-2H-chromene] | highly safe |  |  |
| Cc1ccc(COc2cccc(C3Oc4ccccc4C=C3[N+](=O)[O-])c2)cc1 (stereo not drawn) [Compound 4k, 2-(3-((4-methylbenzyl)oxy)phenyl)-3-nitro-2H-chromene] |  | most pronounced synergistic effects | comparable to meglumine antimonate |
| O=[N+]([O-])C1=Cc2ccccc2OC1c1cccc(OCc2ccc(Cl)cc2)c1 (stereo not drawn) [Compound 4n, 2-(3-((4-chlorobenzyl)oxy)phenyl)-3-nitro-2H-chromene] | highly safe | most pronounced synergistic effects | comparable to meglumine antimonate |
| O=[N+]([O-])C1=Cc2ccccc2OC1c1cccc(OCc2ccc([N+](=O)[O-])cc2)c1 (stereo not drawn) [Compound 4o, 3-nitro-2-(3-((4-nitrobenzyl)oxy)phenyl)-2H-chromene] | highly safe | most pronounced synergistic effects | comparable to meglumine antimonate |

Reference: paper PMC11756393 (Scientific Reports, 2025)
